Data set [1] deals with T1, Stearoyl-CoA desaturase (Homo sapiens, UniProt O00767).
T1 sequence (O00767 whole entry): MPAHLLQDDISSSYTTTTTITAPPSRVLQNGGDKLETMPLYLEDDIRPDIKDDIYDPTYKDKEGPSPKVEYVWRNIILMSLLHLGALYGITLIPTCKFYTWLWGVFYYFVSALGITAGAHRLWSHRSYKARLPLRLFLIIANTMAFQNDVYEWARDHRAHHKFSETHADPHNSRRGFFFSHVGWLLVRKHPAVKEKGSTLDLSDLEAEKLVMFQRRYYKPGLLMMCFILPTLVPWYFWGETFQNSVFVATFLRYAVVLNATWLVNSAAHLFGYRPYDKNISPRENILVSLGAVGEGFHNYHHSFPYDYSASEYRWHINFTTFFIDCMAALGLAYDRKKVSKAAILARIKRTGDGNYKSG
As to the kind of experiment: Inhibition of human SCD1 expressed in human 293A cells assessed as conversion of [14C]stearate to [14C]oleate. It counts as cell-based.

Data set [2] addresses Stearoyl-CoA desaturase 1 (Mus musculus) (UniProt P13516). Kind of data set: Inhibition of SCD1 in mouse liver assessed as conversion of [14C]stearate to [14C]oleate after 60 mins in S9 microsomal fraction.
Data set [3] deals with Stearoyl-CoA desaturase (Homo sapiens) (UniProt O00767). Kind of data set: Inhibition of SCD1 in human 293A cells S9 microsomal fraction assessed as conversion of [14C]stearate to [14C]oleate after 60 mins.
For data set [4], the system named is Mus musculus. Kind of data set: In vivo inhibition of SCD1 in db/db mouse liver assessed as conversion of [14C]stearate to [14C]oleate administered through oral gavage. It counts as functional. The following applies: read-out: ID50 (the source's name).
Data set [5] deals with T1, Stearoyl-CoA desaturase. As to the kind of experiment: Inhibition of SCD1 in human 293A cell microsomal fraction assessed as conversion of [14C]stearate to [14C]oleate after 60 mins at 0.4 uM.
Data set [6] is described as follows: Clearance in C57BL/6J mouse at 5 mg/kg, iv. The following applies: in vivo. In kind it is ADME, organism-based. The arrangement: dose 5 mg/kg, route intravenous. Put shortly: (§1)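 Single iv dose of 5 mg/kg in DMA/Tween80/saline (10/10/80), injected into the tail vein of C57BL/6J mice (n = 2). Plasma collected up to 8 h after dosing and compound measured by LC/MS. Values are arithmetic means of at least two experiments.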

A short description of data set [7]: Volume of distribution in C57BL/6J mouse at 5 mg/kg, iv. To be noted: in vivo. Set-up: dose 5 mg/kg, route intravenous. It counts as ADME, organism-based. Put shortly:
as §1

Data set [8] in a line: Cmax in C57BL/6J mouse at 20 mg/kg, po. In kind it is ADME, organism-based. The arrangement: dose 20 mg/kg, route oral. The following applies: in vivo. Put shortly: (§2)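 Oral dose of 20 mg/kg in PG/Tween (4/1), given by intubation tube to C57BL/6J mice (n = 3). Plasma sampled up to 8 h after dosing and compound levels measured by LC/MS. Values are arithmetic means of at least two experiments.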

The nature of data set [9]: Half life in C57BL/6J mouse at 20 mg/kg, po. It counts as ADME, organism-based. The arrangement: dose 20 mg/kg, route oral. The following applies: in vivo. Put shortly:
as §2

A short description of data set [10]: Tmax in C57BL/6J mouse at 20 mg/kg, po. The arrangement: dose 20 mg/kg, route oral. The following applies: in vivo. It counts as ADME, organism-based. Put shortly:
as §2

A short description of data set [11]: AUC (0 to8 hrs) in C57BL/6J mouse at 20 mg/kg, po. Set-up: time < 8 hr, dose 20 mg/kg, route oral. The following applies: plasma. It counts as ADME, organism-based. Put shortly:
as §2

Data set [12] can be described thus: (§3) Oral bioavailability in C57BL/6J mouse at 20 mg/kg. In kind it is ADME, organism-based. The following applies: C57BL/6J, in vivo.
For data set [13], the system named is Mus musculus. Kind of data set: In vivo inhibition of SCD1 in non-fat diet-induced oral dosed C57BL/6J mouse liver assessed as conversion of ratio of [14C]oleate to [14C]stearate after 2 to 3 hrs. In kind it is functional. To be noted: read-out: ID50 (the source's name). Put shortly: (§4)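 C57BL/6J mice on a non-fat diet (n = 2) dosed with inhibitor 2 h or 6 h before [14C]stearate. Mice killed 1 h after the [14C]stearate injection and livers removed. ID50 in mg/kg is the arithmetic mean of at least two experiments.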

Data set [14] concerns Mus musculus. Kind of data set: In vivo inhibition of SCD1 in non-fat diet-induced oral dosed C57BL/6J mouse liver assessed as conversion of ratio of [14C]oleate to [14C]stearate after 6 to 7 hrs. The following applies: read-out: ID50 (the source's name). It counts as functional. Put shortly: as §4
In data set [15] the test system is Mus musculus. Described as §3. To be noted: in vivo. In kind it is ADME, organism-based.
For data set [16], the species on record is Mus musculus. As to the kind of experiment: Toxicity in C57BL/6J mouse assessed as occurance of abnormilities in eyes. It counts as organism-based. To be noted: in vivo. Put shortly:
(§5)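 C57BL/6J mice (n = 4) on a non-fat diet received oral doses once daily for 7 days, up to 3 mg/kg. The plasma desaturation index (C18:1/C18:0 ratio) served as the biomarker. Skin and eyes were inspected for abnormalities.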

The species entered for data set [17] is Mus musculus. Kind of data set: Toxicity in C57BL/6J mouse assessed as occurance of abnormilities in skin. It counts as organism-based. To be noted: in vivo. Put shortly:
as §5

The subject of data set [18] is Mus musculus. As to the kind of experiment: Reduction of desaturation index, ratio of C18:1 N9(cis)oleate to C18:0 streate in serum of low fat diet fed po dosed C57BL/6J mouse administered as single dose for 7 days measured after seventh dose. It counts as functional. Set-up: scale not given: the % may be the effect or the level left. To be noted: in the assay text read “non-fat diet” for “low fat diet”. Put shortly:
as §5

Structures are written as SMILES.

22 compounds from ChEMBL document CHEMBL1153242, “Novel spiropiperidine-based stearoyl-CoA desaturase-1 inhibitors: Identification of 1'-{6-[5-(pyridin-3-ylmethyl)-1,3,4-oxadiazol-2-yl]pyridazin-3-yl}-5-(trifluoromethyl)-3,4-dihydrospiro[chromene-2,4'-piperidine]” (Bioorg Med Chem Lett, 2010) can be followed below.

What is called IC50 is the concentration that gives 50% inhibition. The term clearance denotes the rate of elimination divided by the concentration. By Vd is commonly meant the apparent volume that relates the amount in the body to the concentration in plasma or blood. For orientation: Cmax means the maximum level reached in the sampled fluid or tissue. As usually defined, the half-life is the time needed for the level to fall by half in the phase considered. In general, Tmax refers to the time from dosing to the highest level. For orientation: AUC(0-t) means exposure summed from dosing to a finite time, without extrapolation to infinity. Broadly, the bioavailability is dose-corrected exposure relative to a reference, in per cent.

For `FC(F)(F)c1cccc2c1CCC1(CCN(c3ccc(-c4nnc(CCc5cccnc5)o4)nn3)CC1)O2`, the IC50 was 35 nM at Stearoyl-CoA desaturase [1], 16 nM in [2] and 2 nM in data set [3].

Take `O=C(NCC(O)c1ccccc1)c1ccc(N2CCC3(CC2)Oc2ccccc2CC3O)nn1` (stereo not drawn): the IC50 was found to be 560 nM at Stearoyl-CoA desaturase [1], 49 nM in [2] and 300 nM in [3].

`O=C(NCC(O)c1cccnc1)c1ccc(N2CCC3(CCc4c(F)cccc4O3)CC2)nn1` (stereo not drawn): the IC50 came out at 7 nM at Stearoyl-CoA desaturase [1], 6 nM in [2] and 12 nM in data set [3]. Also, in the data set on Mus musculus [4], the ED50 came out at 2 mg/kg.

Regarding `O=C(NCC(O)c1ccccc1)c1ccc(N2CCC3(CC2)CC(O)c2c(F)cccc2O3)nn1` (stereo not drawn), the ED50 in the data set on Mus musculus [4] was 7 mg/kg.

In the case of `O=C(NCC(O)c1ccccc1)c1ccc(N2CCC3(CC2)CC(O)c2cc(F)ccc2O3)nn1` (stereo not drawn), the IC50 in [3] is over 1000 nM.

Turning to `O=C(NCC(O)c1ccccc1)c1ccc(N2CCC3(CC2)CC(=O)c2ccccc2O3)nn1` (stereo not drawn), the IC50 was found to be 690 nM on Stearoyl-CoA desaturase [1], 50 nM in [2] and 250 nM in [3].

Regarding `O=C(NCC(O)c1ccccc1)c1ccc(N2CCC3(CC2)Oc2ccccc2CC3=O)nn1` (stereo not drawn), in data set [3], the IC50 is over 10000 nM.

Turning to `COc1cccc2c1C(O)CC1(CCN(c3ccc(C(=O)NCC(O)c4ccccc4)nn3)CC1)O2` (stereo not drawn), the IC50 in [3] was over 1000 nM.

On to `FC(F)(F)c1cccc2c1CCC1(CCN(c3ccc(-c4nnc(Cc5cccnc5)[nH]4)nn3)CC1)O2`, for which the results for the IC50 (on Stearoyl-CoA desaturase [1]; in data set [2]; in [3]) were 4 nM, 1 nM and 0.13 nM, respectively.

Regarding `O=C(NCC(O)c1ccccc1)c1ccc(N2CCC3(CC2)Cc2ccccc2C3=O)nn1` (stereo not drawn), the IC50 in data set [3] stood at 2000 nM.

For `O=C(NCC(O)c1ccccc1)c1ccc(N2CCC3(CC2)Cc2ccccc2CO3)nn1` (stereo not drawn), the IC50 was 76 nM in data set [2] and over 400 nM on Stearoyl-CoA desaturase [5].

Turning to `O=C(NCC(O)c1cccnc1)c1ccc(N2CCC3(CCc4c(cccc4C(F)(F)F)O3)CC2)nn1` (stereo not drawn), the figures for the ED50 with Mus musculus [4], in the data set with Mus musculus [13] and in the data set with Mus musculus [14] were 0.8 mg/kg, 0.9 mg/kg and 2.5 mg/kg, respectively. The clearance in data set [6] is 17 mL/min/kg. The Vd in [7] is 1 L/kg. This compound registered a Cmax in data set [8] of 3500 ng/mL. The half-life in data set [9] is 2 h. Besides, the Tmax in data set [10] came to 1 h. Moreover, the AUC(0-t) at 8 h in data set [11] is 13000 ng·h/mL. The compound also displayed a bioavailability in [12] of 67%.

Take `O=C(NCC(O)c1ccccc1)c1ccc(N2CCC3(CC2)CC(O)c2ccc(F)cc2O3)nn1` (stereo not drawn): the ED50 with Mus musculus [4] was 20 mg/kg.

As to `O=C(NCC(O)c1cccnc1)c1ccc(N2CCC3(CCc4c(Cl)cccc4O3)CC2)nn1` (stereo not drawn), in the data set with Mus musculus [4], the ED50 was 3 mg/kg.

In the case of `O=C(NCC(O)c1cccnc1)c1ccc(N2CCC3(CCc4c(F)ccc(F)c4O3)CC2)nn1` (stereo not drawn), the ED50 with Mus musculus [4] came to 5 mg/kg.

For `FC(F)(F)c1cccc2c1CCC1(CCN(c3ccc(-c4nnc(Cc5cccnc5)o4)nn3)CC1)O2`, the IC50 is 0.8 nM at Stearoyl-CoA desaturase [1], 0.06 nM in [2] and 0.03 nM in data set [3]. In data set [8], this compound showed a Cmax of 2600 ng/mL. For the same compound, the half-life in data set [9] was 1.4 h. Further, the Tmax in data set [10] was determined as 1 h. The compound also gave an AUC(0-t) at 8 h in data set [11] of 7800 ng·h/mL. The F result in the data set on Mus musculus [15] was “Not Active”. For the same compound, the ED50 with Mus musculus [13] is 0.5 mg/kg; with Mus musculus [14], 0.8 mg/kg. Moreover, the Activity result in the data set filed under Mus musculus [16] is “Non-toxic”; in the data set filed under Mus musculus [17] it was “Non-toxic”; in the data set on Mus musculus [18] it was 75%.

Take `Cc1cccc2c1CCC1(CCN(c3ccc(C(=O)NCC(O)c4cccnc4)nn3)CC1)O2` (stereo not drawn): in the data set with Mus musculus [4], the ED50 was 4 mg/kg.

Consider `Cn1nc(Cc2cccnc2)nc1-c1ccc(N2CCC3(CCc4c(cccc4C(F)(F)F)O3)CC2)nn1`, for which the IC50 at Stearoyl-CoA desaturase [1] amounted to 38 nM; in data set [2], 65 nM; in [3], 4 nM.

For the compound `FC(F)(F)c1cccc2c1CCC1(CCN(c3ccc(-c4nnc(-c5cccnc5)o4)nn3)CC1)O2`, the IC50 in [2] is over 10000 nM.

For `O=C(NCC(O)c1ccccc1)c1ccc(N2CCC3(C=Cc4ccccc4O3)CC2)nn1` (stereo not drawn), the values for the IC50 in data set [2] and in data set [3] were 61 nM and 790 nM, respectively.

Turning to `O=C(NCC(O)c1ccccc1)c1ccc(N2CCC3(CC2)CC(O)c2ccccc2O3)nn1` (stereo not drawn), the ED50 in the data set on Mus musculus [4] is 15 mg/kg.

As for `O=C(NCC(O)c1ccccc1)c1ccc(N2CCC3(CC2)Oc2ccccc2C3=O)nn1` (stereo not drawn), in data set [2], the IC50 was over 10000 nM.
